Tests used:
[1] = target: T1, Soluble guanylate cyclase (Homo sapiens) (UniProt Q02153+O75343+P33402+Q02108); experiment: Activation of human soluble guanylate cyclase assessed as production of cGMP in presence of nitric oxide donor, SIN-1 by LC-MS enzyme assay; format: protein-complex assay
[2] = Apparent permeability from apical to basolateral side in dog RRCK cells; format: ADME, cell-based, Canis lupus familiaris, MDCKII-LE; settings: MDCK
Procedure, shortened: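 Passive permeability measured in RRCK cells as Papp A→B, in units of 10^-6 cm/s.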

CYP1A2 = target: T2, CYP1A2 (Homo sapiens, UniProt P05177); experiment: Inhibition of CYP1A2 at 3 uM; format: ADME
T2 sequence (P05177 whole entry): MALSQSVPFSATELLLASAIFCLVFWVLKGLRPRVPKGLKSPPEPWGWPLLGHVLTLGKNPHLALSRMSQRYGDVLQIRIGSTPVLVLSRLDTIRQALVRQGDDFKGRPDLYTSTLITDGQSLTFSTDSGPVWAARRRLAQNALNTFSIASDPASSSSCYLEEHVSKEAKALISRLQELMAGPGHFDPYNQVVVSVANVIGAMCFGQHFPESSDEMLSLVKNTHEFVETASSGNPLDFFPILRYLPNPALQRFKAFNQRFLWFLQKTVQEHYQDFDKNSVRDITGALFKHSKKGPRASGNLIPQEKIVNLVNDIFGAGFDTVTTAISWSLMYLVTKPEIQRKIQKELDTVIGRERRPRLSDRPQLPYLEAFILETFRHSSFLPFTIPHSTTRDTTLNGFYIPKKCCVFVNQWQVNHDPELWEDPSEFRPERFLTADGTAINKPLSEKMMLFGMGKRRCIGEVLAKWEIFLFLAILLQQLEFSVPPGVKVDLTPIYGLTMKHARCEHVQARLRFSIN

[3] = Octanol-buffer partition coefficient, log D of the compound at pH 7.4; format: physicochemical
Procedure, shortened: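 LogD measured by partition between octanol and pH 7.4 buffer.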

[4] = Intrinsic clearance in human liver microsomes assessed per mg of protein; format: ADME, Microsome
Procedure, shortened: (§1)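 Intrinsic metabolic clearance in liver microsomes, expressed as µL/min/mg protein.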

[5] = target: T1, Soluble guanylate cyclase (Homo sapiens); experiment: Activation of human soluble guanylate cyclase assessed as production of cGMP in presence of nitric oxide donor, SIN-1 by FP assay; format: protein-complex assay
Procedure, shortened: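 Purified human sGC with the NO donor SIN-1 present. Enzyme converts GTP to cGMP, and the cGMP binds a cGMP-specific antibody included in the reactions. Read-out is fluorescence polarization.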

[6] = Activation of soluble guanylate cyclase in Sprague-Dawley rat thoracic aorta rings assessed as […] in presence of nitric oxide donor, DETA-NO; format: tissue-based
[7] = Volume of distribution at steady state in rat at 2 mg/kg, iv; format: ADME, organism-based; set-up: dose 2 mg/kg, route intravenous; settings: in vivo, read-out: Vdss
Procedure, shortened: (§2)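 Rats dosed iv at 2 mg/kg. Clearance, volume of distribution at steady state and half-life derived after iv dosing.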

[8] = Half life in rat at 2 mg/kg, iv; format: ADME, organism-based; set-up: dose 2 mg/kg, route intravenous; settings: in vivo; procedure, shortened: as §2
[9] = Clearance in rat at 2 mg/kg, iv; format: ADME, organism-based; set-up: dose 2 mg/kg, route intravenous; settings: in vivo; procedure, shortened: as §2
[10] = Oral bioavailability in rat at 2 mg/kg; format: ADME, organism-based; settings: in vivo
Procedure, shortened: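 Rats dosed orally at 2 mg/kg. Bioavailability determined after oral dosing, with a 2 mg/kg iv arm for reference.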

[11] = target: Voltage-gated inwardly rectifying potassium channel KCNH2 (Homo sapiens, UniProt Q12809); experiment: Inhibition of human ERG
[12] = Intrinsic clearance in rat liver microsomes assessed per mg of protein; format: ADME, Microsome; procedure, shortened: as §1
[13] = Activation of soluble guanylate cyclase in Sprague-Dawley rat thoracic aorta rings assessed as inhibition of noradrenaline-evoked vasoconstriction in presence of nitric oxide donor, DETA-NO
[14] = Apparent permeability of the compound by PAMPA assay; format: ADME
Procedure, shortened: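 Passive permeability from a PAMPA screen, as Papp in units of 10^-6 cm/s.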

Sequence of Voltage-gated inwardly rectifying potassium channel KCNH2 (Q12809 whole entry): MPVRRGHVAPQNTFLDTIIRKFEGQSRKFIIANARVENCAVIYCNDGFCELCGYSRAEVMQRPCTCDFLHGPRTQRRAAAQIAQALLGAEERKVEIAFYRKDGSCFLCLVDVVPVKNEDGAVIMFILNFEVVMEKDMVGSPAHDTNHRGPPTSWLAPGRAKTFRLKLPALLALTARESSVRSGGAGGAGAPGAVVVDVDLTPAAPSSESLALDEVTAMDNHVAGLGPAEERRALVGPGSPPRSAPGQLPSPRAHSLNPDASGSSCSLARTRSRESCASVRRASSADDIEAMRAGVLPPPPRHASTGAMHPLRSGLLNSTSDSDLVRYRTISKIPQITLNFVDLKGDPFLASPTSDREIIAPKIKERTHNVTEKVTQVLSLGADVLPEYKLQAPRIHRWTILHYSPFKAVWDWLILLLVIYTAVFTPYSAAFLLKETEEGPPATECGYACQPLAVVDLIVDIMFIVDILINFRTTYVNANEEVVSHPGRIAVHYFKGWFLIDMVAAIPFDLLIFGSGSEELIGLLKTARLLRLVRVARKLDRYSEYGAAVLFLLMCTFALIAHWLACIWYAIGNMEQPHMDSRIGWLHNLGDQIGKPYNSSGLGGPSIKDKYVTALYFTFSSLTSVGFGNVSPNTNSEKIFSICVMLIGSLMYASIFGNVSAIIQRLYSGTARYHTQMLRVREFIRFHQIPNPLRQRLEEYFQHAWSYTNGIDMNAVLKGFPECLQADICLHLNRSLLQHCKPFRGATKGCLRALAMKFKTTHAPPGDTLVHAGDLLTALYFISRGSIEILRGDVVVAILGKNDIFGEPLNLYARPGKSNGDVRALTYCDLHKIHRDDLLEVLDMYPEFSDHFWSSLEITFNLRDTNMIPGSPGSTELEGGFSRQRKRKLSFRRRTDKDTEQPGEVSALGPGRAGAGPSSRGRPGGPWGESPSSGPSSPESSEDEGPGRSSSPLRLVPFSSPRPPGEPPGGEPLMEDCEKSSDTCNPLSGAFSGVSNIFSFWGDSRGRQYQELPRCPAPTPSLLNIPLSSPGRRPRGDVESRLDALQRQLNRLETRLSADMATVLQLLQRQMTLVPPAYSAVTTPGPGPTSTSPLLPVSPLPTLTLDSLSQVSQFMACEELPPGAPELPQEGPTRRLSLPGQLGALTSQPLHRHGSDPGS

EC10 [1]	Papp A→B [2]	inhibition at 3 µM (CYP1A2)	logD [3]	microsomal CLint [4]	EC20 [5]	IC50 [6]	Vd [7]	half-life [8]	clearance [9]	bioavailability [10]	microsomal CLint [12]	IC50 [13]	Papp [14]	SMILES	INH [11]
393 nM	1 ×10⁻⁶ cm/s	23%	3.3	124 µL/min/mg	–	–	–	–	–	–	–	–	–	Cc1n[nH]c(-c2nc(Cc3ccccc3F)c3ccccn23)n1	–
658 nM	17 ×10⁻⁶ cm/s	66%	3.9	20 µL/min/mg	1070 nM	–	–	–	–	–	–	–	–	Fc1ccccc1Cc1nc(-c2nc(C(F)(F)F)n[nH]2)c2ccccn12	–
2810 nM	13 ×10⁻⁶ cm/s	16%	2.8	< 8 µL/min/mg	–	–	–	–	–	–	–	–	–	NC(=O)c1n[nH]c(-c2nc(Cc3ccccc3F)c3ccccn23)n1	–
840 nM	0.5 ×10⁻⁶ cm/s	29%	–	–	554 nM	–	–	–	–	–	–	–	–	Fc1ccccc1Cc1nc(-c2nc(Cc3ccccc3)n[nH]2)n2ccccc12	–
507 nM	0.2 ×10⁻⁶ cm/s	49%	3.8	62 µL/min/mg	–	–	–	–	–	–	–	–	–	Fc1ccccc1Cc1nc(-c2nc(C(F)F)n[nH]2)n2ccccc12	–
60 nM	20 ×10⁻⁶ cm/s	20%	3.2	< 11 µL/min/mg	22 nM	33 nM	3.1 L/kg	4.7 h	8 mL/min/kg	66%	–	–	–	Fc1ccccc1Cn1nc(-c2nc(C(F)(F)F)n[nH]2)c2cccnc21	–
210 nM	19 ×10⁻⁶ cm/s	82%	1.8	< 7 µL/min/mg	80 nM	–	3.7 L/kg	4.1 h	9.9 mL/min/kg	61%	< 16 µL/min/mg	60 nM	–	FC(F)(F)c1n[nH]c(-c2nc(Cc3cncnc3)c3ccccn23)n1	> 10 µM
470 nM	6 ×10⁻⁶ cm/s	57%	3.8	72 µL/min/mg	281 nM	–	–	–	–	–	–	40 nM	–	Fc1ccccc1Cc1nc(-c2nc(C(F)(F)F)n[nH]2)n2ccccc12	–
2800 nM	8 ×10⁻⁶ cm/s	39%	3.3	175 µL/min/mg	–	–	–	–	–	–	–	–	–	Fc1ccccc1Cc1nc(-c2ncn[nH]2)n2ccccc12	–
1170 nM	3 ×10⁻⁶ cm/s	31%	4.2	92 µL/min/mg	–	–	–	–	–	–	–	–	–	Fc1ccccc1Cc1nc(-c2nc(C(F)(F)C(F)(F)F)n[nH]2)n2ccccc12	–
224 nM	–	–	–	–	–	–	–	–	–	–	–	–	–	Fc1ccccc1Cc1nc(-c2nc(C(F)(F)F)n[nH]2)c2cccnn12	–
366 nM	27 ×10⁻⁶ cm/s	5%	2.1	< 8 µL/min/mg	245 nM	–	–	–	–	–	–	–	–	Cc1ncc(Cc2nc(-c3nc(C(F)(F)F)n[nH]3)n3ccccc23)cn1	–
724 nM	28 ×10⁻⁶ cm/s	17%	2.5	17 µL/min/mg	221 nM	–	–	–	–	–	–	–	–	Fc1ccccc1Cc1nc(-c2nc(C(F)(F)F)n[nH]2)n2cccnc12	–
1340 nM	–	3%	1.2	14 µL/min/mg	–	–	–	–	–	–	–	–	–	CS(=O)(=O)c1n[nH]c(-c2nc(Cc3ccccc3F)c3ccccn23)n1	–
–	–	< 5%	–	< 7 µL/min/mg	58 nM	–	–	–	–	–	–	–	27 ×10⁻⁶ cm/s	Cc1ncc(Cn2nc(-c3nc(C(F)(F)F)n[nH]3)c3cccnc32)cn1	–
3360 nM	6 ×10⁻⁶ cm/s	69%	3.7	212 µL/min/mg	–	–	–	–	–	–	–	–	–	OCc1ccc(-c2nn(Cc3ccccc3)c3ccccc23)o1	–
–	23 ×10⁻⁶ cm/s	15%	2	< 8 µL/min/mg	73 nM	–	–	–	–	–	–	–	–	Cc1ncc(Cc2nc(-c3nc(C(F)(F)F)n[nH]3)n3cccc(F)c23)cn1	–

SMILES	EC10 [1]	Papp A→B [2]	inhibition at 3 µM (CYP1A2)	logD [3]	microsomal CLint [4]	EC20 [5]	IC50 [6]	Vd [7]	half-life [8]	clearance [9]	bioavailability [10]	microsomal CLint [12]	IC50 [13]	Papp [14]	INH [11]
Nc1nc(-c2nn(Cc3ccccc3F)c3ncccc23)nc(N)c1N1CCOCC1	44 nM	–	–	3.1	–	11 nM	–	–	–	–	–	–	11 nM	–	–

From ChEMBL document CHEMBL1914314, “Acidic triazoles as soluble guanylate cyclase stimulators” (Bioorg Med Chem Lett, 2011)
